The record followed here is ChEMBL document CHEMBL1250461, “Synthesis, binding and bioactivity of gamma-methylene gamma-lactam ecdysone receptor ligands: advantages of QSAR models for flexible receptors” (Bioorg Med Chem, 2010).

pIC50: −log10 of the molar value. ≈ marks a conversion by molar mass, not a printed value.

A short description of data set [1]: Toxicity in Bovicola ovis assessed as mortality after 9 days. The following applies: 216 h.
Data set [2] can be described thus: Binding affinity to Bovicola ovis recombinant ecdysone receptor ligand binding domain after 3 hrs by fluorescence polarization assay. The procedure, abridged:
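B. ovis EcR_DEF/USP_DEF LBD heterodimer, co-expressed from baculovirus and purified by IMAC (2.51 mg/mL final). Competes with 36 nM fluorescein–inokosterone A conjugate in 50 mM sodium phosphate, 100 mM NaCl, pH 7.4 with 0.5 mg/mL BSA and 3% v/v DMSO. Compound range 3 nM–3 mM final. Incubated overnight at 4 °C, then 3 h at room temperature before polarisation (mP) read. Triplicate; IC50 from mean.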

The target of a further data set is T1, Ecdysone receptor (Lucilia cuprina, UniProt O18531).
T1 sequence (O18531 whole entry): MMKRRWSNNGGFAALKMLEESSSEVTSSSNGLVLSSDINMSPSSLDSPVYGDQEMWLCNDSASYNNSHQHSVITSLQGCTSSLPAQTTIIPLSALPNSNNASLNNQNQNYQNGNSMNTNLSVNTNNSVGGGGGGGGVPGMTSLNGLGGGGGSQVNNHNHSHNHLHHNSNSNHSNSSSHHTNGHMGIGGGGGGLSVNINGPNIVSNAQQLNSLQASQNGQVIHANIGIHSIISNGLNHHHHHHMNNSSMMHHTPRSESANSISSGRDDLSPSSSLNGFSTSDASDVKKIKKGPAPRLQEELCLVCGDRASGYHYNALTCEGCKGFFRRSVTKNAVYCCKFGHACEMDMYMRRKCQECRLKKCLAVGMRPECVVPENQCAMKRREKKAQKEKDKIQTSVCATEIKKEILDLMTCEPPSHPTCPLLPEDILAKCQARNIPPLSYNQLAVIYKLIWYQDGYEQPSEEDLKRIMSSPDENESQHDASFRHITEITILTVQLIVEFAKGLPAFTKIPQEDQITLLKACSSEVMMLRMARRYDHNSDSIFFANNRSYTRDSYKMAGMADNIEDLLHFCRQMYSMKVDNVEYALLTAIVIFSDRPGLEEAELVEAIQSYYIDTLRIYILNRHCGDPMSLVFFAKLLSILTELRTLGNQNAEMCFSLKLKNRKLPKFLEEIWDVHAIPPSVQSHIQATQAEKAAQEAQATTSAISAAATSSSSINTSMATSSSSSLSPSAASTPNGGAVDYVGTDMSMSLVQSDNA
As to the kind of experiment: Binding affinity to Lucilia cuprina recombinant ecdysone receptor ligand binding domain after 3 hrs by fluorescence polarization assay. The essentials:
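L. cuprina EcR_DEF/USP_DEF LBD heterodimer, baculovirus co-expressed and IMAC-purified, used at 1.14 mg/mL. Fluorescence polarisation competition against 36 nM fluorescein–inokosterone A conjugate, with 0.5 mg/mL BSA and 3% v/v DMSO in 50 mM sodium phosphate/100 mM NaCl, pH 7.4. Test range 3 nM–3 mM final. Overnight at 4 °C, then 3 h re-equilibration at room temperature, mP read. Triplicate on one plate; IC50 from mean.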
For orientation: Polarisation of emitted light reports the rotation of a fluorescent probe.

A word on the LC50: it is the concentration lethal to half of the exposed cells or organisms. The term pIC50 denotes the IC50 on a negative log10 scale, so that one unit is a factor of ten. For the compound `C=C1C(CC)=C(C#N)C(=O)N1c1cc(Cl)ccc1C(C)(C)C`, the LC50 in data set [1] worked out at 190 µg/mL (≈ 604 µM). Also, the negative logarithm of the IC50 (pIC50) in data set [2] was 4.82; at Ecdysone receptor, 4.96.

Regarding `C=C1C(CC)=C(C#N)C(=O)N1c1cc(Cl)c(Cl)cc1Cl`, the pIC50 in data set [2] was 5.26; at Ecdysone receptor it was 5.14.

Take `C=C1C(CCC)=C(C#N)C(=O)N1c1cc(Cl)ccc1Cl`: in data set [1], the LC50 was determined as 66 µg/mL (≈ 215 µM). Besides, in data set [2], the pIC50 is 5.07.

Consider `C=C1C(C)=C(C#N)C(=O)N1N1CCCCC1`, for which, in data set [1], the LC50 was found to be 244 µg/mL (≈ 1120 µM). Further, the negative logarithm of the IC50 (pIC50) in data set [2] was 3.90.

On to `C=C1C(C)=C(C#N)C(=O)N1c1ccc(Cl)cn1`, for which the pIC50 in data set [2] is 4.02.

Turning to `C=C1C(C)=C(C#N)C(=O)N1c1ncc(Cl)cc1Cl`, the pIC50 in data set [2] was 4.35.

With `C=C1C(C)=C(C#N)C(=O)N1c1cnc2ccccc2c1`, the pIC50 in data set [2] is 4.59.

As for `C=C1C(C)=C(C#N)C(=O)N1c1nccs1`, the pIC50 in data set [2] is 4.05.

For the compound `C=C1C(C)=C(C(C)=O)C(=O)N1c1cc(Cl)c(Cl)cc1Cl`, the pIC50 in data set [2] is 4.35.

For `C=C1C(C)=C(C#N)C(=O)N1c1ccccc1C(F)(F)F`, the pIC50 in data set [2] was 4.56; at Ecdysone receptor, 4.32.

As for `C=C1C(C)=C(C#N)C(=O)N1c1ccc(Cl)c(Cl)c1`, in data set [1], the LC50 turned out to be 167 µg/mL (≈ 598 µM). Besides, the pIC50 in data set [2] was 4.82.

As for `C=C1C(C)=C(C#N)C(=O)N1c1cc(Cl)cc(Cl)c1`, the pIC50 is 5.01 in data set [2] and 4.56 at Ecdysone receptor.

For the compound `C=C1C(CC(C)C)=C(C#N)C(=O)N1c1cc(Cl)cc(Cl)c1`, in data set [1], the LC50 was found to be 119 µg/mL (≈ 370 µM). For the same compound, the pIC50 in data set [2] is 5.26.

As to `C=C1C(CC(C)C)=C(C#N)C(=O)N1c1cc(C(F)(F)F)cc(C(F)(F)F)c1`, the LC50 in data set [1] was determined as 26 µg/mL (≈ 67 µM). The pIC50 in data set [2] was 5.20.

`C=C1C(CC(C)C)=C(C#N)C(=O)N1c1cc(Cl)c(Cl)cc1Cl`: the pIC50 was 5.57 in data set [2] and 5.26 on Ecdysone receptor.

For `C=C1C(CC(C)C)=C(C#N)C(=O)N1c1c(C)cc(C)cc1C`, the pIC50 in data set [2] is 4.52; on Ecdysone receptor, 3.76.

In the case of `C=C1C(c2ccccc2)=C(C#N)C(=O)N1c1c(C)cccc1C(C)C`, the pIC50 in data set [2] is 4.37; on Ecdysone receptor, 4.26.

In the case of `C=C1C(C)=C(C#N)C(=O)N1c1cc(C(C)(C)C)ccc1C(C)(C)C`, the pIC50 was 5.30 in data set [2] and 5.19 on Ecdysone receptor.

With `C=C1C(c2ccccc2)=C(C#N)C(=O)N1C1CCCCC1`, the LC50 in data set [1] was determined as 130 µg/mL (≈ 467 µM). The pIC50 is 5.12 in data set [2] and 4.90 on Ecdysone receptor.

On to `C=C1C(C)=C(C(=O)C(C)C)C(=O)N1c1cc(Cl)c(Cl)cc1Cl`, for which, in data set [2], the pIC50 was 4.80.

In the case of `C=C1C(C)=C(C(=O)OCC)C(=O)N1c1cc(Cl)c(Cl)cc1Cl`, the pIC50 in data set [2] was 4.96.

`C=C1C(C)=C(C(=O)c2ccccc2)C(=O)N1c1cccc(C(F)(F)F)c1`: the pIC50 in data set [2] is 4.90; on Ecdysone receptor, 4.76.

Consider `C=C1C(C)=C(C#N)C(=O)N1c1c(C(C)C)cccc1C(C)C`, for which the values for the pIC50 (in data set [2]; at Ecdysone receptor) were 4.68 and 4.63, respectively.

For the compound `C=C1C(C)=C(C(=O)c2ccccc2)C(=O)N1c1cc(C(F)(F)F)ccc1Cl`, the pIC50 in data set [2] was 4.74.

Turning to `C=C1C(C)=C(C(=O)c2ccccc2)C(=O)N1c1c(C)cccc1C(C)C`, the negative-log IC50 (pIC50) in data set [2] was 4.24.

Take `C=C1C(C)=C(C#N)C(=O)N1c1cc(Cl)c(C(C)(C)C)cc1Cl`: the pIC50 in data set [2] is 4.95; at Ecdysone receptor, 5.07.

For the compound `C=C1C(C)=C(C(=O)c2ccccc2)C(=O)N1c1c(C(C)C)cccc1C(C)C`, the pIC50 in data set [2] is 2.65.

In the case of `C=C1C(C)=C(C(=O)c2ccccc2)C(=O)N1c1cc(Cl)c(Cl)cc1Cl`, in data set [2], the pIC50 is 5.05.

For `C=C1C(C)=C(C(=O)c2ccccc2)C(=O)N1c1c(C)cc(C)cc1C`, in data set [2], the negative-log IC50 (pIC50) was 4.36.

In the case of `C=C1C(C)=C(C(=O)Nc2cccc(Cl)c2)C(=O)N1c1cccc(Cl)c1`, the results for the pIC50 (in data set [2]; on Ecdysone receptor) were 4.90 and 3.60, respectively.

Consider `C=C1C(C(C)C)=C(C#N)C(=O)N1c1ccccc1C(C)(C)C`, for which the pIC50 was 5.02 in data set [2] and 4.82 on Ecdysone receptor.

As for `C=C1C(C(C)C)=C(C#N)C(=O)N1c1ccc(Cl)cc1C(C)(C)C`, the negative logarithm of the IC50 (pIC50) in data set [2] was 5.19; on Ecdysone receptor it was 4.38.

`C=C1C(C(C)C)=C(C#N)C(=O)N1c1c(C)cccc1C(C)C`: the pIC50 in data set [2] was 4.56; on Ecdysone receptor it was 4.33.

Consider `C=C1C(C(C)C)=C(C#N)C(=O)N1c1c(C)cc(Cl)cc1Cl`, for which the values for the pIC50 (in data set [2]; at Ecdysone receptor) were 4.20 and 3.32, respectively.

`C=C1C(CCCC)=C(C#N)C(=O)N1c1cccc(Cl)c1C`: the LC50 in data set [1] was found to be 175 µg/mL (≈ 582 µM). Moreover, the pIC50 in data set [2] was 5.37; at Ecdysone receptor it was 5.08.

For the compound `C=C1C(CCCC)=C(C#N)C(=O)N1c1cc(Cl)ccc1C`, the pIC50 is 5.22 in data set [2] and 4.90 on Ecdysone receptor.

Regarding `C=C1C(CCCC)=C(C#N)C(=O)N1c1cc(Cl)ccc1C(C)(C)C`, the pIC50 in data set [2] was 5.40; on Ecdysone receptor it was 5.26.

With `C=C1C(CCCC)=C(C#N)C(=O)N1c1c(C)cccc1Cl`, the pIC50 is 5.22 in data set [2] and 4.25 at Ecdysone receptor.

In the case of `C=C1C(CCCC)=C(C#N)C(=O)N1c1c(C)cccc1CC`, the pIC50 in data set [2] was 4.34; on Ecdysone receptor it was 4.48.

For the compound `C/C=C1\C(C)=C(C#N)C(=O)N1c1c(Cl)cc(Cl)cc1Cl` (mixture of isomers), the pIC50 in data set [2] is 4.07.

For `CC(C)(O)CC[C@@H](O)[C@](C)(O)[C@H]1CC[C@@]2(O)C3=CC(=O)[C@@H]4C[C@@H](O)[C@@H](O)C[C@]4(C)[C@H]3CC[C@]12C` [20-HYDROXYECDYSONE], the values for the negative logarithm of the IC50 (pIC50) (in data set [2]; on Ecdysone receptor) were 4.62 and 5.26, respectively.

For the compound `CC(C)CC[C@@H](O)[C@](C)(O)[C@H]1CC[C@@]2(O)C3=CC(=O)[C@@H]4C[C@@H](O)[C@@H](O)C[C@]4(C)[C@H]3CC[C@]12C` [PONASTERONE A], the negative-log IC50 (pIC50) in data set [2] was 5.96; at Ecdysone receptor, 6.05.
